In ChEMBL document CHEMBL4346672, “Antimicrobial and KPC/AmpC inhibitory activity of functionalized benzosiloxaboroles” (Eur J Med Chem, 2019):
In brackets after ≈: the same amount, converted by molar mass.

Experiments:
[1] = Cytotoxicity against human MRC5 cells assessed as cell viability at 32 ug/ml incubated for 72 hrs by MTT assay; assay type: cell-based; settings: read-out: Activity
Summary of the method: (§1)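 MRC-5 pd30 human fibroblasts grown in MEM with 10% FBS, 2 mM L-glutamine, penicillin/streptomycin and 1% non-essential amino acids at 37 °C, 5% CO2. Exponentially growing cells trypsinized and seeded at 8×10^3 cells/well, then dosed 18 h later with 2-fold dilutions (0.5% DMSO final) for 72 h. MTT (1 mg/ml final) added for 1 h at 37 °C, formazan dissolved in DMSO, OD read at 570 nm. Four replicates, expressed as % viable versus control.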

Klebsiella pneumoniae [2] = test: Inhibition of beta lactamase KPC-3 in Klebsiella pneumoniae 81 assessed as potentiation of ceftazidime-induced antibacterial activity by measuring ceftazidime MIC at 16 mg/L incubated for 18 hrs by broth dilution method (reference value: >[…] mg/L)
Klebsiella pneumoniae [3] = test: Inhibition of beta lactamase KPC-3 in Klebsiella pneumoniae 83 assessed as potentiation of meropenem-induced antibacterial activity by measuring meropenem MIC at 16 mg/L incubated for 18 hrs by broth dilution method (reference value: […] mg/L)
Klebsiella pneumoniae [4] = test: Inhibition of beta lactamase CMY-2 in Klebsiella pneumoniae 78 assessed as potentiation of ceftazidime-induced antibacterial activity by measuring ceftazidime MIC at 16 mg/L incubated for 18 hrs by broth dilution method (reference value: >[…] mg/L)
[5] = Cytotoxicity against human MRC5 cells assessed as cell viability at 4 ug/ml incubated for 72 hrs by MTT assay; assay type: cell-based; settings: read-out: Activity; summary of the method: as §1
Escherichia coli [6] = test: Inhibition of beta lactamase CMY-2 in Escherichia coli 77 assessed as potentiation of ceftazidime-induced antibacterial activity by measuring diameter of zone inhibition at 0.3 mg incubated for 18 hrs in presence of 30 ug ceftazidime by CLSI disc diffusion method (Rvb=13 mm)
Summary of the method: (§2)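 AmpC combination disc test on Mueller-Hinton agar, following EUCAST guidance and Yagi et al. Inhibition zones were compared between a CAZ-30 disc and a ceftazidime disc plus agent or PBA, each at 0.3 mg per disc. Plates were incubated at 35 °C for 18 h. A zone difference of at least 5 mm was counted as inhibition.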

Klebsiella pneumoniae [7] = test: Inhibition of beta lactamase SHV-12 in Klebsiella pneumoniae ATCC 700603 assessed as potentiation of ceftazidime-induced antibacterial activity by measuring ceftazidime MIC at 16 mg/L incubated for 18 hrs by broth dilution method (reference value: […] mg/L)
Klebsiella pneumoniae [8] = test: Inhibition of beta lactamase KPC-2 in Klebsiella pneumoniae 75 assessed as potentiation of meropenem-induced antibacterial activity by measuring meropenem MIC at 16 mg/L incubated for 18 hrs by broth dilution method (reference value: […] mg/L)
[9] = Cytotoxicity against human MRC5 cells assessed as cell viability at 16 ug/ml incubated for 72 hrs by MTT assay; assay type: cell-based; settings: read-out: Activity; summary of the method: as §1
Pseudomonas aeruginosa [10] = test: Inhibition of beta lactamase OXA-15 in Pseudomonas aeruginosa 852 assessed as potentiation of ceftazidime-induced antibacterial activity by measuring ceftazidime MIC at 16 mg/L incubated for 18 hrs by broth dilution method (reference value: >[…] mg/L)
[11] = Cytotoxicity against human MRC5 cells assessed as cell viability at 1 ug/ml incubated for 72 hrs by MTT assay; assay type: cell-based; settings: read-out: Activity; summary of the method: as §1
Acinetobacter baumannii [12] = test: Inhibition of beta lactamase OXA-24 in Acinetobacter baumannii 181 assessed as potentiation of meropenem-induced antibacterial activity by measuring meropenem MIC at 16 mg/L incubated for 18 hrs by broth dilution method (reference value: […] mg/L)
[13] = system: Klebsiella pneumoniae ATCC BAA-1705; test: Inhibition of beta lactamase KPC in Klebsiella pneumoniae ATCC BAA 1705 assessed as potentiation of meropenem-induced antibacterial activity by measuring diameter of zone inhibition at 0.3 mg incubated for 18 hrs in presence of 10 ug meropenem by CLSI disc diffusion method (Rvb=[…] mm)
[14] = Cytotoxicity against human MRC5 cells assessed as cell viability at 0.5 ug/ml incubated for 72 hrs by MTT assay; assay type: cell-based; settings: read-out: Activity; summary of the method: as §1
[15] = system: Klebsiella pneumoniae ATCC BAA-1705; test: Inhibition of beta lactamase KPC-2 in Klebsiella pneumoniae ATCC BAA 1705 assessed as potentiation of meropenem-induced antibacterial activity by measuring meropenem MIC at 16 mg/L incubated for 18 hrs by broth dilution method (reference value: […] mg/L)
[16] = Cytotoxicity against human MRC5 cells assessed as cell viability at 8 ug/ml incubated for 72 hrs by MTT assay; assay type: cell-based; settings: read-out: Activity; summary of the method: as §1
[17] = system: Stenotrophomonas maltophilia; test: Bactericidal activity against Stenotrophomonas maltophilia ATCC 13637 measured after 18 hrs by CLSI broth dilution method; assay type: functional; settings: ATCC 13637, 18 h
Summary of the method: (§3)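 Strains stored at -80 °C and subcultured twice on tryptic soy agar before testing. Compounds dissolved in DMSO. […] MBC then determined per CLSI recommendations.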

Klebsiella pneumoniae [18] = test: Inhibition of beta lactamase KPC-3 in Klebsiella pneumoniae 83 assessed as potentiation of ceftazidime-induced antibacterial activity by measuring ceftazidime MIC at 16 mg/L incubated for 18 hrs by broth dilution method (reference value: >[…] mg/L)
Acinetobacter baumannii [19] = test: Inhibition of beta lactamase OXA-24 in Acinetobacter baumannii 181 assessed as potentiation of ceftazidime-induced antibacterial activity by measuring ceftazidime MIC at 16 mg/L incubated for 18 hrs by broth dilution method (reference value: >[…] mg/L)
Pseudomonas aeruginosa [20] = test: Inhibition of beta lactamase AmpC in Pseudomonas aeruginosa MUW 700 assessed as potentiation of ceftazidime-induced antibacterial activity by measuring diameter of zone inhibition at 0.3 mg incubated for 18 hrs in presence of 30 ug ceftazidime by CLSI disc diffusion method (Rvb=11 mm); summary of the method: as §2
Escherichia coli [21] = test: Inhibition of beta lactamase KPC-3 in Escherichia coli 82 TR assessed as potentiation of ceftazidime-induced antibacterial activity by measuring ceftazidime MIC at 16 mg/L incubated for 18 hrs by broth dilution method (reference value: […] mg/L)
Escherichia coli [22] = test: Inhibition of beta lactamase KPC-3 in Escherichia coli 82 TR assessed as potentiation of meropenem-induced antibacterial activity by measuring meropenem MIC at 16 mg/L incubated for 18 hrs by broth dilution method (reference value: 2 mg/L)
[23] = system: Klebsiella pneumoniae ATCC BAA-1705; test: Inhibition of beta lactamase KPC-2 in Klebsiella pneumoniae ATCC BAA 1705 assessed as potentiation of ceftazidime-induced antibacterial activity by measuring ceftazidime MIC at 16 mg/L incubated for 18 hrs by broth dilution method
Escherichia coli [24] = test: Inhibition of beta lactamase CMY-2 in Escherichia coli 77 assessed as potentiation of ceftazidime-induced antibacterial activity by measuring ceftazidime MIC at 16 mg/L incubated for 18 hrs by broth dilution method (reference value: […] mg/L)
[25] = Dissociation constant, pKa2 of compound in 0.1 M NaOH by potentiometric analysis; assay type: physicochemical
Enterococcus faecalis = test: Bactericidal activity against Enterococcus faecalis ATCC 29212 measured after 18 hrs by CLSI broth dilution method; assay type: functional; settings: ATCC 29212, 18 h; summary of the method: as §3

SMILES	viability at 72 h, 32 ug/ml [1]	MIC (Klebsiella pneumoniae [2])	MIC (Klebsiella pneumoniae [3])	MIC (Klebsiella pneumoniae [4])	viability at 72 h, 4 ug/ml [5]	inhibition zone (IZ) (Escherichia coli [6])	MIC (Klebsiella pneumoniae [7])	MIC (Klebsiella pneumoniae [8])	MIC (Pseudomonas aeruginosa [10])	MIC (Acinetobacter baumannii [12])	inhibition zone (IZ) [13]	MIC [15]	MBC [17]	MIC (Klebsiella pneumoniae [18])	MIC (Acinetobacter baumannii [19])	inhibition zone (IZ) (Pseudomonas aeruginosa [20])	MIC (Escherichia coli [21])	MIC (Escherichia coli [22])	MIC [23]	MIC (Escherichia coli [24])	further results
C[Si]1(C)OB(O)c2ccc(F)c(F)c21	74%	64 µg/mL	32 µg/mL	64 µg/mL	111%	22 mm	32 µg/mL	32 µg/mL	> 64 µg/mL	> 64 µg/mL	14 mm	64 µg/mL	400 µg/mL (≈ 1870 µM)	> 64 µg/mL	> 64 µg/mL	14 mm	32 µg/mL	2 µg/mL	64 µg/mL	16 µg/mL	viability at 72 h, 16 ug/ml [9]: 99%; viability at 72 h, 1 ug/ml [11]: 114%; viability at 72 h, 0.5 ug/ml [14]: 108%; viability at 72 h, 8 ug/ml [16]: 111%
C[Si]1(C)OB(O)c2ccc(Cl)cc21	–	–	–	–	–	–	–	–	–	–	–	–	200 µg/mL (≈ 941 µM)	–	–	–	–	–	–	–	–
C[Si]1(C)OB(O)c2c(F)c3c(c(F)c21)B(O)OC3	–	64 µg/mL	32 µg/mL	> 64 µg/mL	–	20 mm	64 µg/mL	32 µg/mL	> 64 µg/mL	> 64 µg/mL	12 mm	64 µg/mL	400 µg/mL (≈ 1480 µM)	64 µg/mL	> 64 µg/mL	11 mm	32 µg/mL	2 µg/mL	64 µg/mL	32 µg/mL	pKa [25]: 7.8
C[Si]1(C)OB(O)c2ccc(B(O)O)cc21	102%	64 µg/mL	8 µg/mL	64 µg/mL	129%	22 mm	64 µg/mL	16 µg/mL	> 64 µg/mL	> 64 µg/mL	18 mm	32 µg/mL	–	64 µg/mL	> 64 µg/mL	18 mm	32 µg/mL	0.25 µg/mL	64 µg/mL	8 µg/mL	MBC (Enterococcus faecalis): 400 µg/mL (≈ 1800 µM); viability at 72 h, 16 ug/ml [9]: 120%; viability at 72 h, 1 ug/ml [11]: 117%; viability at 72 h, 0.5 ug/ml [14]: 112%; viability at 72 h, 8 ug/ml [16]: 126%
C[Si]1(C)OB(O)c2ccc(Cl)c(Cl)c21	–	–	–	–	–	–	–	–	–	–	–	–	400 µg/mL (≈ 1620 µM)	–	–	–	–	–	–	–	MBC (Enterococcus faecalis): 400 µg/mL (≈ 1620 µM)
C[Si]1(C)OB(O)c2c(F)c(F)c(F)c(F)c21	–	64 µg/mL	32 µg/mL	64 µg/mL	–	22 mm	64 µg/mL	32 µg/mL	> 64 µg/mL	> 64 µg/mL	13 mm	64 µg/mL	–	> 64 µg/mL	> 64 µg/mL	11 mm	32 µg/mL	2 µg/mL	64 µg/mL	16 µg/mL	–
C[Si]1(C)OB(O)c2ccc(C(F)(F)F)cc21	–	–	–	–	–	–	–	–	–	–	–	–	–	–	–	–	–	–	–	–	MBC (Enterococcus faecalis): 50 µg/mL (≈ 203 µM)
C[Si]1(C)OB(O)c2cc(B(O)O)cc(F)c21	–	–	–	–	–	–	–	–	–	–	–	–	–	–	–	–	–	–	–	–	pKa [25]: 10.2
C[Si]1(C)OB(O)c2cc3c(c(F)c21)COB3O	54.3%	64 µg/mL	32 µg/mL	> 64 µg/mL	108%	20 mm	32 µg/mL	32 µg/mL	> 64 µg/mL	> 64 µg/mL	12 mm	64 µg/mL	–	> 64 µg/mL	> 64 µg/mL	16 mm	32 µg/mL	1 µg/mL	64 µg/mL	16 µg/mL	viability at 72 h, 16 ug/ml [9]: 100%; viability at 72 h, 1 ug/ml [11]: 112%; viability at 72 h, 0.5 ug/ml [14]: 112%; viability at 72 h, 8 ug/ml [16]: 105%; pKa [25]: 8.6
